Test results taken from paper PMC4059944 (Nature, 2014).
Several values for one entry are separate records, joined by “and”; a condition that tells them apart may be missing. Equal values may be shown once.

B2: Ctf4 N-terminal deletion (Ctf4CTD, aa 461-927) (domain or fragment)
chain: THSFPISLANTGKFRYMPFSPAGTPFGFTDRRYLTMNEVGYVSTVKNSEQYSITVSFFDVGRFREYHFEDLFGYDLCFLNEKGTLFGQSKTGQIQYRPHDSIHSNWTKIIPLQAGERITSVAATPVRVIVGTSLGYFRSFNQFGVPFAVEKTSPIVALTAQNYRVFSVHYSQFHGLSYSLSELGTSSKRYYKRECPLPMSLPNINSDMKKDANLDYYNFNPMGIKSLFFSSYGDPCIFGSDNTLLLLSKWRSPEESKWLPILDSNMEIWKMSGGKETTDIHVWPLALAYDTLNCILVKGKHIWPEFPLPLPSEMEIRMPVFVKSKLLEENKAILNKKNEIGADTEAEEGEEDKEIQIPVSMAAEEEYLRSKVLSELLTDTLENDGEMYGNENEVLAALNGAYDKALLRLFASACSDQNVEKALSLAHELKQDRALTAAVKISERAELPSLVKKINNIREARYEQQLK

Tests used:
Ctf4CTD [1] = assay: X-ray crystallography of Ctf4CTD crystals soaked with peptide; format: binding, yeast (S. cerevisiae); conditions: soaked 24 hours at 19 °C
Ctf4CTD [2] = assay: Fluorescence polarization; format: binding, yeast (S. cerevisiae); conditions: fluorescence anisotropy, 25°C, 20 mM HEPES pH 7.2, 140 mM KCl, 5% (w/v) glycerol; 40 nM (Sld5) or 50 nM (Pol1) fluorescein-labeled peptide; mean of three independent experiments
[3] = Multi-angle laser scattering; format: physicochemical, yeast (S. cerevisiae); conditions: size exclusion chromatography - MALS
Outline: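 Recombinant His-tagged full-length yeast Ctf4, expressed in E. coli BL21(DE3)-CodonPlus (1 mM IPTG, 37°C, 2 h), purified by Ni-NTA, Mono Q ion exchange and Superdex 200 gel filtration. About 100 μg loaded onto an HPLC size-exclusion column equilibrated in 150 mM NaCl, 20 mM Tris pH 8.0, 1 mM DTT. Eluate read by 8-angle light scattering and refractive index detectors.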

CMG helicase = conditions: yeast cells; cited from earlier work
[4] = biological target: T1, Ctf4CTD (yeast Ctf4 amino acids 471 to 927) (S. cerevisiae, UniProt Q01454 471-927); assay: native MS
T1 sequence: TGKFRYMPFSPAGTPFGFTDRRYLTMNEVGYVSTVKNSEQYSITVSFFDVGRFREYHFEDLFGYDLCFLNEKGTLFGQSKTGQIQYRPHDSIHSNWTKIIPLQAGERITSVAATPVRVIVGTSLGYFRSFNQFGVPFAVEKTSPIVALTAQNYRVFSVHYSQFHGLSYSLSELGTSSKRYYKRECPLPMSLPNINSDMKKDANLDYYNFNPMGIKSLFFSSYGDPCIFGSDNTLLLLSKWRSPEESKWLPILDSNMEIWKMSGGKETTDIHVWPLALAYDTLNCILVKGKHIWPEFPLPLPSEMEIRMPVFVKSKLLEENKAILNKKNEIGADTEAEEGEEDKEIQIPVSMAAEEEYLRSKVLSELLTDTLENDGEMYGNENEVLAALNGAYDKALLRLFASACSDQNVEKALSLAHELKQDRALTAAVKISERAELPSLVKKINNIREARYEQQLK

[5] = biological target: T1, Ctf4CTD (yeast Ctf4 amino acids 471 to …); assay: pull-down
[6] = biological target: the molecule itself; assay: negative-stain single-particle electron microscopy
[7] = biological target: T2, GINSPsf1ΔC (Strep III-tagged, for electron microscopy) (S. cerevisiae, UniProt Q12146 1-194; Q12488 1-164; P40359 1-213; Q03406 1-294); assay: negative-stain single-particle electron microscopy
T2 sequence 1: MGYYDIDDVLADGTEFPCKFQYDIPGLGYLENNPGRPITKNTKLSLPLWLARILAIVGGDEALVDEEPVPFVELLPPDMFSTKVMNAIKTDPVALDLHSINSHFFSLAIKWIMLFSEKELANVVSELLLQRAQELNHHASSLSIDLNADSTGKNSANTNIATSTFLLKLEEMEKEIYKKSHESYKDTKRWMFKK
T2 sequence 2: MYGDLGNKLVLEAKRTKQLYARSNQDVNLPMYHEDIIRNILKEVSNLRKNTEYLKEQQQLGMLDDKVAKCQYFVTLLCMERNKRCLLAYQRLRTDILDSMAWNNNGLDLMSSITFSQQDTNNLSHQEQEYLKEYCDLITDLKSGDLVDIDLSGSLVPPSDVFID
T2 sequence 3: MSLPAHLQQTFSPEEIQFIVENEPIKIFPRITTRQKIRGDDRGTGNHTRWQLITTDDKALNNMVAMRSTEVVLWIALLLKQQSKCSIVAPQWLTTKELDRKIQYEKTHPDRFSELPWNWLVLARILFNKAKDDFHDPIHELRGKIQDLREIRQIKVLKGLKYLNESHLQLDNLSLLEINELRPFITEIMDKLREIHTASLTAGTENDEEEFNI
T2 sequence 4: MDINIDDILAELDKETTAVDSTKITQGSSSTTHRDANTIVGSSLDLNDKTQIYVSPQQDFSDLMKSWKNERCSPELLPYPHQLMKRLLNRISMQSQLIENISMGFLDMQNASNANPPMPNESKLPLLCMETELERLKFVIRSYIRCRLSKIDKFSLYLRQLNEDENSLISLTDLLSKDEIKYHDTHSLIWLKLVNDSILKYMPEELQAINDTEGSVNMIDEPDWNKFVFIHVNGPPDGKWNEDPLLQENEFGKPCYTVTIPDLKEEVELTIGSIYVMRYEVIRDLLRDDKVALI

Ctf4CTD trimer = assay: Single-particle electron microscopy of Ctf4CTD complexes; format: binding, yeast (S. cerevisiae)
[8] = biological target: B2; assay: negative-stain single-particle electron microscopy

## 137-IDNFDDILGEFES-149 [Pol1 peptide]
Ctf4CTD [1]; open crystal form
  occupancy of binding sites in Ctf4CTD trimer crystal: occupies each of the two binding sites available in this crystal form
Ctf4CTD [1]
  conformational change in helical domain of Ctf4CTD on binding: does not induce an appreciable conformational change in the helical domain of Ctf4CTD

## MDINIDDILAELDKETTAV [Sld5]
Ctf4CTD [1]; compared with Ctf4-binding motif of Pol1
  mode of interaction with Ctf4: near-identical mode of interaction

## 1- MDINIDDILAELDKETTAV -19 [Ctf4-binding sequence of Sld5]
Ctf4CTD [2]
  tighter association with Ctf4 compared to Pol1 (fold): ~ 5 fold

B1: Ctf4: full-length yeast Ctf4 protein (protein)
chain: MVSVIDKLVFDFGGKTLVSLAPDNNTLCVANKNGLTKILKTNNPEEEPETLDSSKLVSSIKCYSNSHFLMTTMQGDALRYNIDSSQEELLARFALPLRDCCVIHSGKMAVFGGDDLELILLELDDETHKKHAIKIDEQVSQISYNSQMNILAVSMINGKVQIFSLTSTIPNKVHELNDYIVANSYDDTHRDKILSNMMDDIDKDNDNDLSETADPDENNVADPEFCAANRICTRVAWHPKGLHFALPCADDTVKIFSIKGYSLQKTLSTNLSSTKAHFIDLQFDPLRGTYIAAVDLNNKLTVWNWETSEIHYTREFKRKITNIAWKIQADSKTLDLVLGTWSGSIAIVQNLAESVVSNIPDQSVAESSTKHGLFVDSESDLENLEGNDDINKSDKLFSDITQEANAEDVFTQTHDGPSGLSEKRKYNFEDEEDFIDDDDGAGYISGKKPHNEHSYSRVHKTHSFPISLANTGKFRYMPFSPAGTPFGFTDRRYLTMNEVGYVSTVKNSEQYSITVSFFDVGRFREYHFEDLFGYDLCFLNEKGTLFGQSKTGQIQYRPHDSIHSNWTKIIPLQAGERITSVAATPVRVIVGTSLGYFRSFNQFGVPFAVEKTSPIVALTAQNYRVFSVHYSQFHGLSYSLSELGTSSKRYYKRECPLPMSLPNINSDMKKDANLDYYNFNPMGIKSLFFSSYGDPCIFGSDNTLLLLSKWRSPEESKWLPILDSNMEIWKMSGGKETTDIHVWPLALAYDTLNCILVKGKHIWPEFPLPLPSEMEIRMPVFVKSKLLEENKAILNKKNEIGADTEAEEGEEDKEIQIPVSMAAEEEYLRSKVLSELLTDTLENDGEMYGNENEVLAALNGAYDKALLRLFASACSDQNVEKALSLAHELKQDRALTAAVKISERAELPSLVKKINNIREARYEQQLK
[3]
  oligomeric state in solution (MALS): stable homotrimers in solution
[3]; listed as full-length Ctf4
  oligomeric state in solution (MALS): stable trimer in solution
CMG helicase
  salt concentration resisted by association of Ctf4 with CMG: ≥ 700 mM

## IDNFDDILGEFES [Pol1 peptide 137-IDNFDDILGEFES-149]
[4]
  stoichiometry N: 1 peptides per Ctf4CTD trimer and 2 peptides per Ctf4CTD trimer and 3 peptides per Ctf4CTD trimer

## MDINIDDILAEADKETTAVD (domain or fragment) [GST-Sld5 (1-20) L12A]
[5]
  binding result: binds

## MDINIDAILAELDKETTAVD (domain or fragment) [GST-Sld5 (1-20) D7A]
[5]
  binding result: binds

## B2
[6]
  stoichiometry N: 3
[7]
  binding result: binds

## MDINIDDILAELDKETTAVD (domain or fragment) [GST-Sld5 (residues 1 to 20)]
[5]
  binding result: binds

## MDINIDDILAELDKETTAV [Sld5 peptide 1-MDINIDDILAELDKETTAV-19]
[4]
  stoichiometry N: 1 peptides per Ctf4CTD trimer and 2 peptides per Ctf4CTD trimer and 3 peptides per Ctf4CTD trimer

B3: Pol1NTD (Pol1-NTD-ProteinA: N-terminal region of Pol1, residues 1 to 351, fused to Protein A) (domain or fragment)
chain: MSSKSEKLEKLRKLQAARNGTSIDDYEGDESDGDRIYDEIDEKEYRARKRQELLHDDFVVDDDGVGYVDRGVEEDWREVDNSSSDEDTGNLASKDSKRKKNIKREKDHQITDMLRTQHSKSTLLAHAKKSQKKSIPIDNFDDILGEFESGEVEKPNILLPSKLRENLNSSPTSEFKSSIKRVNGNDESSHDAGISKKVKIDPDSSTDKYLEIESSPLKLQSRKLRYANDVQDLLDDVENSPVVATKRQNVLQDTLLANPPSAQSLADEEDDEDSDEDIILKRRTMRSVTTTRRVNIDSRSNPSTSPFVTAPGTPIGIKGLTPSKSLQSNTDVATLAVNVKKEDVVDPETDT
Ctf4CTD trimer; reconstituted hetero-assemblies, Pol1 residues 1 to 351 fused to Protein A
  Ctf4CTD - GINS - Pol1NTD complexes observed: varied stoichiometries, with partial or full occupancy of the Ctf4 trimer
Ctf4CTD trimer; reference-free class averages, box size 448 Å
  Ctf4CTD - Pol1NTD complex observed: ring-shaped core linked to one mobile globular density
[8]
  binding result: binds
